This sample holds only a part of the variants without activity. Where only a bound is given, the exact number is not on record here.

The results in this text go back to the RNAGym collection of RNA variant scans (doi:10.1126/science.aae0568).

The chains are these.
B1: tRNA (parent)
chain: GUUCCGUUGGCGUAAUGGUAACGCGUCUCCCUCCUAAGGAGAAGACUGCGGGUUCGAGUCCCGUACGGAACG

This data set covers variants of B1. In words: yeast fitness relative to wild type (ratio to wild type); higher = fitter; tRNA-Arg(CCU), competitive growth, 37 C, YPD. Summed up:
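The tRNA-Arg(CCU) gene variants were made by chemical synthesis with a 3% per-site mutation rate at 69 sites and inserted at the native genomic locus of Saccharomyces cerevisiae. After pooling, the strains were competed in YPD at 37°C for 24 hours in six parallel replicates. Gene amplicons from the start population and each end population were read by 100-nucleotide paired-end sequencing, and Darwinian fitness relative to wild type was taken from genotype frequency changes. Genotypes needed ≥ 100 starting reads, and estimates < 0.5 were set to 0.5.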
Take C34A C49G G50A U64A: the yeast fitness was 0.551.

As to C34G A37U C62A, the yeast fitness was not above 0.5. C34A A37G A57U: the yeast fitness came out at 0.616. For C34A U47C A57G A65U, the yeast fitness was not above 0.5. To C34U A45C A69C A70C belongs 0.569. Take C33U G50C A57C: the yeast fitness came to 0.623. For the variant C34A C55A, the yeast fitness was 0.566. With C34G A36G C60G, the yeast fitness came out at 0.642. Regarding C34A C46U C61G, the yeast fitness is not above 0.5.

With C34A G68A, the yeast fitness amounted to 0.647. On to C34U A37U A45G, for which the yeast fitness was not above 0.5.

Turning to C34G G63A, the yeast fitness amounted to 0.633. As to C34A A40G U47A C66G A69C A70C, the yeast fitness was 0.693. Consider C33U G67A, for which the yeast fitness is 0.776. In the case of C33U G67C, the yeast fitness was found to be 0.839. As for C34G A37C G63A, the yeast fitness was not above 0.5.

Turning to C33U G41C G68C A69U, the yeast fitness is not above 0.5. For the variant C33U C61U, the yeast fitness stood at 0.734. Under C34A C66A stands 0.509; under C34G G50C C55G C60A, 0.715; under C34G G44C G58C G68U, not above 0.5. Regarding C34G G50A U59A, the yeast fitness is not above 0.5.

C33U G56A: the yeast fitness came out at 0.682. For the variant C34A U59C, the yeast fitness turned out to be 0.728. In the case of C34A A42C C60G, the yeast fitness was not above 0.5. In the case of C33U A45C A57U U59C, the yeast fitness was not above 0.5.

As to C34A C49U G51C C61U, the yeast fitness was not above 0.5. As to C34A C49A U59G, the yeast fitness turned out to be 0.654.

Consider C34G A42U G68C, for which the yeast fitness was not above 0.5.

Consider C33U C60U, for which the yeast fitness turned out to be 0.629.

As to C33U C60G, the yeast fitness was determined as 0.607. As for C34A C49A C60G A65C, the yeast fitness is not above 0.5. With C34A A43C, the yeast fitness was found to be 0.645. Turning to C34A A43U, the yeast fitness is 0.729. Regarding C34A A42U A65C, the yeast fitness was not above 0.5.

With C34A C46U U47A U59G, the yeast fitness is not above 0.5. On to C33U C34G C62A, for which the yeast fitness was not above 0.5. Take C34A G50A C61G: the yeast fitness is not above 0.5. For C33U U64A, the yeast fitness is 0.677.

For the variant C33U G39C A57U, the yeast fitness is 0.643. In the case of C34G G50C C55G, the yeast fitness came out at 0.59.

Regarding C34U A45U C66U, the yeast fitness worked out at 0.57. Consider C34G G39U U47G, for which the yeast fitness was not above 0.5. As to C34U A65C, the yeast fitness was found to be 0.884. Take C34A A36G: the yeast fitness came out at 0.741.

With C34A A36U, the yeast fitness amounted to 0.518. With C34A A36C, the yeast fitness amounted to 0.511. C33U G39A A57G: the yeast fitness was not above 0.5. To C34U A37U C46A G51A A65U belongs not above 0.5; to C34G C49G, 0.657. Take C34A A70U: the yeast fitness stood at 0.924.

In the case of C33U G50A, the yeast fitness amounted to 0.626. Under C34G C55G U59C C60U G67U stands 0.555; under C34A A42C U59A G67C, not above 0.5; under C33U A43G, 0.672.

In the case of C33U A45C C49U, the yeast fitness was found to be 0.652. To C34A A37G G41A belongs not above 0.5. Consider C34A G52A, for which the yeast fitness came to 0.741. Consider C34A G52C, for which the yeast fitness is 0.721.

Regarding C34U A43G A69C, the yeast fitness is 0.553. To C33U C34G A45C C60A belongs not above 0.5. Turning to C34U A36G G41A U47A G58C G63C G67A, the yeast fitness is not above 0.5.

Consider C34G G38C U47C C62G A69C, for which the yeast fitness is not above 0.5. To C34A C60G belongs 0.664; to C34G G39C U53G G56A, not above 0.5; to C34G G67C, 0.604.

Take C34U A43U A45U: the yeast fitness was 0.534. For the variant C34G G48C C62U C66G, the yeast fitness is not above 0.5. Consider C34G A45C A57C A65G, for which the yeast fitness is not above 0.5. In the case of C34A A37U A69C, the yeast fitness was not above 0.5. Consider C33U G48C, for which the yeast fitness was 0.778.

Take C34A A40G C66U: the yeast fitness is not above 0.5.

Regarding C34G G38C A70G, the yeast fitness was not above 0.5. As for C34A G52C C60G, the yeast fitness worked out at 0.544. On to C33U A43C C46G, for which the yeast fitness was not above 0.5. C34A A36G U47C: the yeast fitness is not above 0.5. Under C34A G51C stands not above 0.5; under C34G U53C, 0.578.

With C33U G38A C49U C61A, the yeast fitness is not above 0.5.

As to C34G U35G A40U A42G C61G, the yeast fitness was not above 0.5.

C34A G51A G67A: the yeast fitness is not above 0.5. To C34A U47C A70G belongs 0.612; to C34G A43U, 0.625. For C34G A43C, the yeast fitness was found to be 0.594. In the case of C33U C49A G68C, the yeast fitness is not above 0.5. To C34G G58C A65U belongs not above 0.5. On to C33U G51A A57U, for which the yeast fitness was not above 0.5. Turning to C34U A45C, the yeast fitness was 0.6. Take C34A U47A G68A: the yeast fitness is not above 0.5. For C34A G44C A70U, the yeast fitness came to 0.54. Under C33U C46A stands 0.821; under C33U C46U, 0.708. On to C33U A42U G68A A70G, for which the yeast fitness worked out at 0.534. To C33U C46G C49U belongs 0.632; to C34U A37G C62A, not above 0.5; to C34G C46U C49U, not above 0.5. As for C33U G50C A70U, the yeast fitness is not above 0.5.

For the variant C34U A37U, the yeast fitness is 0.535. For C34A A36U G52A C60A, the yeast fitness was not above 0.5. Regarding C34U A45C C60A, the yeast fitness is not above 0.5.

C34A U64A: the yeast fitness was 0.783.

In the case of C34A A42U A43C, the yeast fitness stood at 0.629. With C34A U47A C61G, the yeast fitness is not above 0.5. C33U G38A C60G U64C: the yeast fitness was not above 0.5.

On to C33U G44A, for which the yeast fitness turned out to be 0.652. C34A A37U G63C: the yeast fitness was not above 0.5. To C34G C55A G68A belongs not above 0.5; to C34G A42C C55A C60U, not above 0.5. Turning to C34G G48A, the yeast fitness came to 0.662. In the case of C34U A37C G63A, the yeast fitness was not above 0.5. On to C34A G51A C61G A69U, for which the yeast fitness was determined as 0.606. For the variant C33U G52C G56C, the yeast fitness was not above 0.5. To C34U A42G belongs 0.712; to C33U A42U, 0.729.

With C34A C46G C60A, the yeast fitness was not above 0.5. C34A U35C: the yeast fitness is 0.519. As to C33U A43U G44A C49G G50C C61U C66U, the yeast fitness is not above 0.5. Regarding C33U C49A, the yeast fitness stood at 0.638. Under C33U C49U stands 0.849; under C34G C49A G50A, not above 0.5; under C34U A36G A45U U64A, not above 0.5. In the case of C33U A43G C62G, the yeast fitness is not above 0.5. Under C34U A36G C66A stands not above 0.5; under C34G A42G, 0.716. To C34A C61G G68C belongs 0.538; to C34G U47C C49U, 0.638. With C33U G38A C46U U64C, the yeast fitness was 0.536. To C33U A65C C66U belongs 0.59; to C34A G44A C46U G68A, 0.56. For C34A A42G C46U, the yeast fitness was not above 0.5.

With C34G A45U, the yeast fitness came out at 0.567.

On to C33U G41C C55A A69C, for which the yeast fitness is not above 0.5. Regarding C34G G39A G50C, the yeast fitness is not above 0.5.

Regarding C33U G58U C61A, the yeast fitness is not above 0.5.

As for C34G A65C, the yeast fitness came out at 0.65.

Turning to C34G A65G, the yeast fitness was 0.765. Take C34G A65U: the yeast fitness was determined as 0.581. Regarding C34A G63A, the yeast fitness is 0.621.

Regarding C34G A37G, the yeast fitness was 0.725. On to C33U G39A A69C, for which the yeast fitness was not above 0.5. As for C33U C49A G58C A69U, the yeast fitness amounted to 0.52. C34G G44C C66A: the yeast fitness was found to be 0.595. Regarding C34A A36G A65C G68C, the yeast fitness is not above 0.5. On to C34U A45C G67U A69C A70C, for which the yeast fitness was not above 0.5. Take C33U U47C G48A G58A: the yeast fitness worked out at 0.506. Take C34G C46U: the yeast fitness was 0.616. For C34G C46A, the yeast fitness was found to be 0.615.

Take C34G A40C C62U A69U: the yeast fitness was 0.573.

For C34G C55G U59C C60U, the yeast fitness is not above 0.5. C34A A42U G58A C62U G63A: the yeast fitness is not above 0.5.

Take C34G A36U C62U: the yeast fitness is not above 0.5. With C34G A36C, the yeast fitness is not above 0.5. Take C34G A36G: the yeast fitness came out at 0.644. Under C34U A43G U54C stands not above 0.5. To C33U G58C belongs 0.635; to C34G G38C G68C, 0.582. Under C34G A42G G48C stands 0.531.

C34A C49A G51C: the yeast fitness is 0.591. With C33U G41A C61G, the yeast fitness is not above 0.5. Regarding C34A G44C, the yeast fitness was found to be 0.574. Under C34A C49U G58C stands not above 0.5; under C33U C62U, 0.717. To C34G A40G U53A G68C belongs not above 0.5; to C34G U47C, 0.599.

In the case of C34G U35G G39A, the yeast fitness is 0.593. On to C33U C34A A43C, for which the yeast fitness was not above 0.5.

For C33U A65G, the yeast fitness stood at 0.665.
